This test deals with T1, recombinant human TDP2 (Homo sapiens, UniProt O95551).
T1 sequence (O95551 1-362): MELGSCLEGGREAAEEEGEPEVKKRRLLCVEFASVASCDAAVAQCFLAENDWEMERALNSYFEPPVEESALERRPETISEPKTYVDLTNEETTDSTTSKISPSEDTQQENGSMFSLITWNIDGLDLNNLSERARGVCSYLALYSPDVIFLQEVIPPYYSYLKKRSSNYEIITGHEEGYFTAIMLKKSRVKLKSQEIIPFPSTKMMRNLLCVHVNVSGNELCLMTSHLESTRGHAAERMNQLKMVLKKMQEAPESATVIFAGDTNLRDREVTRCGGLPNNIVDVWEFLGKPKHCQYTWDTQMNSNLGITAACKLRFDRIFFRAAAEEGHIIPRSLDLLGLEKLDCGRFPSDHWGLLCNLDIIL
Put plainly: Recombinant TDP2 assay. Format: biochemical. In short, it runs like this:
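Human recombinant TDP2 (25 pM) with 1 nM 18-mer 5'-phosphotyrosyl ssDNA, 3'-α32P-cordycepin-labelled. Reaction ran 15 min at room temperature in Tris-HCl pH 7.5, KCl, MgCl2, EDTA, DTT, BSA and Tween 20. Stopped with formamide loading buffer, then 16% denaturing PAGE and phosphorimaging densitometry of product. […] IC50 is 50% enzyme inhibition.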
For orientation: IC50 means the concentration at which inhibition is half-maximal. On to `CCOC(=O)c1c(C)oc2c1C(=O)c1ccccc1C2=O` [Compound 11, Ethyl 2-methyl-4,9-dioxo-4,9-dihydronaphtho[2,3-b]furan-3-carboxylate], for which the IC50 was over 111 µM.

Take `CCOC(=O)c1c(C)oc2c1C(=O)c1cnccc1C2=O` [Compound 12, Ethyl 2-methyl-4,9-dioxo-4,9-dihydrofuro[2,3-g]isoquinoline-3-carboxylate]: the IC50 is 32 ± 3.2 µM.

Turning to `CCOC(=O)c1c(C)oc2c1C(=O)c1ccncc1C2=O` [Compound 13, Ethyl 2-methyl-4,9-dioxo-4,9-dihydrofuro[3,2-g]isoquinoline-3-carboxylate], the IC50 is over 111 µM.

Take `CCOC(=O)c1c(C)oc2c1C(=O)c1nccnc1C2=O` [Compound 14, Ethyl 7-methyl-5,9-dioxo-5,9-dihydrofuro[2,3-g]quinoxaline-8-carboxylate]: the IC50 worked out at 61 ± 43 µM.

Consider `CCOC(=O)c1c(C)oc2c1C(=O)c1nc3ccccc3cc1C2=O` [Compound 16, Ethyl 2-methyl-4,11-dioxo-4,11-dihydrofuro[2,3-b]acridine-3-carboxylate], for which the half-maximal inhibitory concentration (IC50) is over 111 µM.

Turning to `CCOC(=O)c1c(C)oc2c1C(=O)c1nc(Cl)ccc1C2=O` [Compound 19, Ethyl-6-chloro-2-methyl-4,9-dioxo-4,9-dihydrofuro[2,3-g]quinoline-3-carboxylate], the IC50 amounted to 94 ± 29 µM.

Regarding `CCOC(=O)c1c(C)oc2c1C(=O)c1ccc(Cl)nc1C2=O` [Compound 20, Ethyl-7-chloro-2-methyl-4,9-dioxo-4,9-dihydrofuro[3,2-g]quinoline-3-carboxylate], the IC50 was over 111 µM.

In the case of `CCOC(=O)c1c(C)oc2c1C(=O)c1nc(C)ccc1C2=O` [Compound 21, Ethyl-2,6-dimethyl-4,9-dioxo-4,9-dihydrofuro[2,3-g]quinoline-3-carboxylate], the IC50 was 21 ± 5.5 µM.

Take `CCOC(=O)c1c(C)oc2c1C(=O)c1ccc(C)nc1C2=O` [Compound 22, Ethyl-2,7-dimethyl-4,9-dioxo-4,9-dihydrofuro[3,2-g]quinoline-3-Carboxylate]: the IC50 is over 111 µM.

Consider `CCOC(=O)c1c(C)oc2c1C(=O)c1nc(N(C)C)ccc1C2=O` [Compound 23, Ethyl-6-(dimethylamino)-2-methyl-4,9-dioxo-4,9-dihydrofuro[2,3-g]quinoline-3-carboxylate], for which the IC50 amounted to 37 ± 7 µM.

Take `CCOC(=O)c1c(C)oc2c1C(=O)c1nc(N3CCCCC3)ccc1C2=O` [Compound 24, Ethyl-2-methyl-4,9-dioxo-6-(piperidin-1-yl)-4,9-dihydrofuro[2,3-g]quinoline-3-carboxylate]: the IC50 was determined as 44 ± 2 µM.

Regarding `CCOC(=O)c1c(C)oc2c1C(=O)c1nc(N3CCN(C)CC3)ccc1C2=O` [Compound 25, Ethyl-2-methyl-6-(4-methylpiperazin-1-yl)-4,9-dioxo-4,9-dihydrofuro[2,3-g]quinoline-3-carboxylate], the IC50 is over 111 µM.

On to `C#CCN(C)c1ccc2c(n1)C(=O)c1c(oc(C)c1C(=O)OCC)C2=O` [Compound 26, Ethyl-2-methyl-6-(methyl(prop-2-yn-1-yl)amino)-4,9-dioxo-4,9-dihydrofuro[2,3-g]quinoline-3-carboxylate], for which the half-maximal inhibitory concentration (IC50) is over 111 µM.

For `CCOC(=O)c1c(C)oc2c1C(=O)c1nc(-c3ccc(OC)cc3)ccc1C2=O` [Compound 27, Ethyl6-(4-methoxyphenyl)-2-methyl-4,9-dioxo-4,9-dihydrofuro[2,3-g]quinoline-3-carboxylate], the 50% inhibitory concentration (IC50) was over 111 µM.

With `CCOC(=O)c1c(C)oc2c1C(=O)c1nc(-c3ccco3)ccc1C2=O` [Compound 28, Ethyl-6-(furan-2-yl)-2-methyl-4,9-dioxo-4,9-dihydrofuro[2,3-g]quinoline-3-carboxylate], the IC50 is over 111 µM.

Turning to `CCOC(=O)c1c(C)oc2c1C(=O)c1ccc(N(C)C)nc1C2=O` [Compound 30, Ethyl-7-(dimethylamino)-2-methyl-4,9-dioxo-4,9-dihydrofuro[3,2-g]quinoline-3-carboxylate], the IC50 is over 111 µM.

Turning to `CCOC(=O)c1c(C)oc2c1C(=O)c1ccc(N3CCCCC3)nc1C2=O` [Compound 31, Ethyl-2-methyl-4,9-dioxo-7-(piperidin-1-yl)-4,9-dihydrofuro[3,2-g]quinoline-3-carboxylate], the IC50 was over 111 µM.

For `CCOC(=O)c1c(C)oc2c1C(=O)c1ncc(C)cc1C2=O` [Compound 33, Ethyl-2,7-dimethyl-4,9-dioxo-4,9-dihydrofuro[2,3-g]quinoline-3-carboxylate], the IC50 was over 111 µM.

For `CCOC(=O)c1c(C)oc2c1C(=O)c1nccc(-c3ccccc3[N+](=O)[O-])c1C2=O` [Compound 34, Ethyl-2-methyl-8-(2-nitrophenyl)-4,9-dioxo-4,9-dihydrofuro[2,3-g]quinoline-3-carboxylate], the IC50 is over 111 µM.

Regarding `CCOC(=O)c1ccnc2c1C(=O)c1oc(C)c(C(=O)OCC)c1C2=O` [Compound 35, Diethyl-2-methyl-4,9-dioxo-4,9-dihydrofuro[2,3-g]quinoline-3,8-dicarboxylate], the IC50 is 69 ± 3.1 µM.

On to `CCOC(=O)c1c(C)oc2c1C(=O)c1nccc(CC)c1C2=O` [Compound 36, Ethyl-8-ethyl-2-methyl-4,9-dioxo-4,9-dihydrofuro[2,3-g]quinoline-3-carboxylate], for which the IC50 was 28 ± 1.3 µM.

Regarding `CCOC(=O)c1c(C(C)C)oc2c1C(=O)c1ncccc1C2=O` [Compound 39, Ethyl 2-isopropyl-4,9-dioxo-4,9-dihydrofuro[2,3-g]quinoline-3-carboxylate], the IC50 was 25 ± 7.7 µM.

Consider `CCOC(=O)c1c(C(C)C)oc2c1C(=O)c1cccnc1C2=O` [Compound 40, Ethyl 2-isopropyl-4,9-dioxo-4,9-dihydrofuro[3,2-g]quinoline-3-carboxylate], for which the concentration for half-maximal inhibition (IC50) is over 111 µM.

`CCOC(=O)c1c(-c2ccccc2)oc2c1C(=O)c1ncccc1C2=O` [Compound 41, Ethyl 4,9-dioxo-2-phenyl-4,9-dihydrofuro[2,3-g]quinoline-3-carboxylate]: the IC50 is 28 ± 6.4 µM.

As for `CCOC(=O)c1c(-c2ccccc2)oc2c1C(=O)c1cccnc1C2=O` [Compound 42, Ethyl 4,9-dioxo-2-phenyl-4,9-dihydrofuro[3,2-g]quinoline-3-carboxylate], the IC50 was 47 ± 24 µM.

For the compound `CCOC(=O)c1c(CBr)oc2c1C(=O)c1ncccc1C2=O` [Compound 43, Ethyl 2-(bromomethyl)-4,9-dioxo-4,9-dihydrofuro[2,3-g]quinoline-3-carboxylate], the concentration for half-maximal inhibition (IC50) amounted to 21 ± 5.5 µM.

On to `CCOC(=O)c1c(C(Br)Br)oc2c1C(=O)c1ncccc1C2=O` [Compound 44, Ethyl 2-(dibromomethyl)-4,9-dioxo-4,9-dihydrofuro[2,3-g]quinoline-3-carboxylate], for which the IC50 was determined as 27 ± 2.5 µM.

Regarding `CCOC(=O)c1c(CN2CCN(C(C)=O)CC2)oc2c1C(=O)c1ncccc1C2=O` [Compound 45, Ethyl 2-((4-acetylpiperazin-1-yl)methyl)-4,9-dioxo-4,9-dihydrofuro[2,3-g]qui noline-3-carboxylate], the half-maximal inhibitory concentration (IC50) was 31 ± 4.2 µM.

Consider `CCOC(=O)c1c(CN2CCOCC2)oc2c1C(=O)c1ncccc1C2=O` [Compound 46, Ethyl 2-(morpholinomethyl)-4,9-dioxo-4,9-dihydrofuro[2,3-g]quinoline-3-ca rboxylate], for which the IC50 amounted to 22 ± 6.4 µM.

`CCOC(=O)c1c(CN2CCSCC2)oc2c1C(=O)c1ncccc1C2=O` [Compound 47, Ethyl 4,9-dioxo-2-(thiomorpholinomethyl)-4,9-dihydrofuro[2,3-g]quinoline3-carboxylate]: the IC50 stood at 31 ± 6.4 µM.

Source of the values: article PMC9893515 (Bioorganic chemistry, 2021).
